Tests used:
Format in all cases: functional, cell-based
HeLa = experiment: Anticancer activity against human HeLa cells after 48 hrs by SRB assay
Method in brief: (§1)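 Cells seeded 10^4 cells/well and allowed to attach for 24 h, then exposed to compounds dissolved in DMSO at 10, 25, 50 and 100 μM, triplicate wells per concentration, for 48 h at 37 °C in 5% CO2. Fixed, stained 30 min with 0.4% (wt/vol) SRB in 1% acetic acid, washed four times with 1% acetic acid, dye recovered in Tris-EDTA, absorbance read. IC50 taken from survival curves; doxorubicin reference.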

HT-1080 = experiment: Anticancer activity against human HT1080 cells after 48 hrs by SRB assay; settings: HT-1080, 48 h; method in brief: as §1
HepG2 = experiment: Anticancer activity against human HepG2 cells after 48 hrs by SRB assay; method in brief: as §1
[1] = Anticancer activity against human […] cells after 48 hrs by SRB assay; method in brief: as §1
MDA-MB-231 = experiment: Anticancer activity against human MDA-MB-231 cells after 48 hrs by SRB assay; method in brief: as §1
LoVo = experiment: Anticancer activity against human LoVo cells after 48 hrs by SRB assay; method in brief: as §1
[2] = Homo sapiens, HeLa, 48 h, read-out: IC50
[3] = Homo sapiens, 48 h, read-out: IC50
[4] = Homo sapiens, MDA-MB-231, 48 h, read-out: IC50
[5] = Homo sapiens, LoVo, 48 h, read-out: IC50
[6] = Homo sapiens, HepG2, 48 h, read-out: IC50

Row | IC50 (HeLa; [2]) [µM] | IC50 (HT-1080) [µM] | IC50 (HepG2; hepg2) | IC50 (MDA-MB-231; [4]) [µM] | IC50 (LoVo; [5]) [µM] | IC50 (HepG2; [6]) [µM] | IC50 (MDA-MB-231; mda-mb-231) | IC50 (LoVo; lovo) | IC50 (HeLa; hela) | SMILES | IC50 [1, 3] [µM] | IC50 [1]
1 | 41 | 25.4 | Not Active | 52.9 | 30.2 | – | – | – | – | O=C(Nc1ccccc1)Nc1ccc(S(=O)(=O)Nc2ccnc3cc(C(F)(F)F)ccc23)cc1 | 24.5 | –
2 | 36.6 | 31 | – | 52.9 | 34.5 | 52.2 | – | – | – | NS(=O)(=O)c1ccc(N/C(S)=N\c2ccnc3cc(C(F)(F)F)ccc23)cc1 | 36.6 | –
3 | 37.6 | 28.3 | – | 58.6 | 30 | 28.4 | – | – | – | CC(=O)NS(=O)(=O)c1ccc(N/C(S)=N\c2ccnc3cc(C(F)(F)F)ccc23)cc1 | 37.6 | –
4 | 23.9 | 24.3 | – | – | 23.9 | 33.5 | Not Active | – | – | N=C(N)NS(=O)(=O)c1ccc(N/C(S)=N\c2ccnc3cc(C(F)(F)F)ccc23)cc1 | 23.9 | –
5 | 60.2 | 27.3 | – | 80.3 | – | 28.5 | – | Not Active | – | Cc1cc(NS(=O)(=O)c2ccc(N/C(S)=N\c3ccnc4cc(C(F)(F)F)ccc34)cc2)on1 | 60.2 | –
6 | – | 27.7 | – | 27.9 | 67 | 36.8 | – | – | Not Active | Cc1noc(NS(=O)(=O)c2ccc(N/C(S)=N\c3ccnc4cc(C(F)(F)F)ccc34)cc2)c1C | 34 | –
7 | 95.2 | 27.3 | – | 24.4 | 67.1 | 28.2 | – | – | – | O=S(=O)(Nc1nccs1)c1ccc(N/C(S)=N\c2ccnc3cc(C(F)(F)F)ccc23)cc1 | 27.2 | –
8 | 68.8 | 28 | – | 49.3 | 87.5 | 28 | – | – | – | O=S(=O)(Nc1ccccn1)c1ccc(N/C(S)=N\c2ccnc3cc(C(F)(F)F)ccc23)cc1 | 33.5 | –
9 | – | 29.1 | – | 45.2 | 34.7 | 42.1 | – | – | Not Active | O=S(=O)(Nc1ncccn1)c1ccc(N/C(S)=N\c2ccnc3cc(C(F)(F)F)ccc23)cc1 | 37.8 | –
10 | 31 | 28.7 | Not Active | 29.8 | 31 | – | – | – | – | Cc1ccnc(NS(=O)(=O)c2ccc(N/C(S)=N\c3ccnc4cc(C(F)(F)F)ccc34)cc2)n1 | 31 | –
11 | 33 | 29.5 | – | 52.9 | 40.2 | 72.2 | – | – | – | Cc1cc(C)nc(NS(=O)(=O)c2ccc(N/C(S)=N\c3ccnc4cc(C(F)(F)F)ccc34)cc2)n1 | 43.4 | –
12 | 53.8 | 29.5 | – | 52.1 | 76.7 | 76.7 | – | – | – | COc1cc(NS(=O)(=O)c2ccc(N/C(S)=N\c3ccnc4cc(C(F)(F)F)ccc34)cc2)nc(OC)n1 | 64.5 | –
13 | – | 22.8 | – | 83 | 28.4 | 77.2 | – | – | Not Active | COc1ncnc(NS(=O)(=O)c2ccc(N/C(S)=N\c3ccnc4cc(C(F)(F)F)ccc34)cc2)c1OC | 81.8 | –
14 | 61.2 | 56.1 | – | 34.4 | 26.6 | 50.8 | – | – | – | NS(=O)(=O)c1ccc(Nc2ccnc3cc(C(F)(F)F)ccc23)cc1 | 79 | –
15 | – | 41.6 | – | 75.6 | 51.5 | 46 | – | – | Not Active | CC(=O)NS(=O)(=O)c1ccc(Nc2ccnc3cc(C(F)(F)F)ccc23)cc1 | 64.2 | –
16 | 41.3 | 49.8 | Not Active | 28.8 | 24.7 | – | – | – | – | N=C(N)NS(=O)(=O)c1ccc(Nc2ccnc3cc(C(F)(F)F)ccc23)cc1 | 55.2 | –
17 | 97.6 | 33.5 | – | 74.8 | 33.6 | 33.5 | – | – | – | Cc1cc(NS(=O)(=O)c2ccc(Nc3ccnc4cc(C(F)(F)F)ccc34)cc2)on1 | 74.8 | –
18 | – | 31.9 | – | 39.3 | 36 | 40.8 | – | – | Not Active | Cc1noc(NS(=O)(=O)c2ccc(Nc3ccnc4cc(C(F)(F)F)ccc34)cc2)c1C | 53.1 | –
19 | 34.1 | 25.8 | – | 52.8 | 56.8 | 82.6 | – | – | – | O=S(=O)(Nc1ccnn1-c1ccccc1)c1ccc(Nc2ccnc3cc(C(F)(F)F)ccc23)cc1 | 52.8 | –
20 | 70.8 | 40.3 | Not Active | 90.8 | – | – | – | Not Active | – | O=S(=O)(Nc1nccs1)c1ccc(Nc2ccnc3cc(C(F)(F)F)ccc23)cc1 | 66.1 | –
21 | 44.8 | 41.8 | – | 18.4 | 20.2 | 46.1 | – | – | – | O=S(=O)(Nc1ccccn1)c1ccc(Nc2ccnc3cc(C(F)(F)F)ccc23)cc1 | 30.4 | –
22 | 78.1 | 27.2 | Not Active | 54.7 | 27.4 | – | – | – | – | O=S(=O)(Nc1ncccn1)c1ccc(Nc2ccnc3cc(C(F)(F)F)ccc23)cc1 | 34.2 | –
23 | – | 32.5 | Not Active | – | – | – | Not Active | Not Active | Not Active | Cc1ccnc(NS(=O)(=O)c2ccc(Nc3ccnc4cc(C(F)(F)F)ccc34)cc2)n1 | 62.5 | –
24 | 32 | 32.8 | Not Active | 36.2 | 44.3 | – | – | – | – | Cc1cc(C)nc(NS(=O)(=O)c2ccc(Nc3ccnc4cc(C(F)(F)F)ccc34)cc2)n1 | – | Not Active
25 | 83.2 | 39.2 | – | – | 50.4 | 83.8 | Not Active | – | – | COc1cc(NS(=O)(=O)c2ccc(Nc3ccnc4cc(C(F)(F)F)ccc34)cc2)nc(OC)n1 | 37.9 | –
26 | – | 26 | – | 49.4 | 39.9 | 66.1 | – | – | Not Active | COc1ncnc(NS(=O)(=O)c2ccc(Nc3ccnc4cc(C(F)(F)F)ccc34)cc2)c1OC | 36.9 | –
27 | 35.3 | 17.9 | – | 18.4 | 19.7 | 27.6 | – | – | – | O=C(Nc1ccccc1)NS(=O)(=O)c1ccc(Nc2ccnc3cc(C(F)(F)F)ccc23)cc1 | 18.4 | –
28 | 46 | 29.6 | – | 30.9 | 53.6 | 93.1 | – | – | – | Nc1ccc(S(=O)(=O)Nc2ccnc3cc(C(F)(F)F)ccc23)cc1 | 29.2 | –

Row | SMILES | IC50 (HeLa; [2]) [µM] | IC50 (HT-1080) [µM] | IC50 (HepG2; hepg2) | IC50 (MDA-MB-231; [4]) [µM] | IC50 (LoVo; [5]) [µM] | IC50 (HepG2; [6]) [µM] | IC50 (MDA-MB-231; mda-mb-231) | IC50 (LoVo; lovo) | IC50 (HeLa; hela) | IC50 [1, 3] [µM] | IC50 [1]
29 | COc1cccc2c1C(=O)c1c(O)c3c(c(O)c1C2=O)C[C@@](O)(C(=O)CO)C[C@@H]3O[C@H]1C[C@H](N)[C@H](O)[C@H](C)O1 [DOXORUBICIN] | 30.2 | 19.2 | – | 34 | 24.3 | 27.1 | – | – | – | 32.8 | –
